The text below walks through data of ChEMBL document CHEMBL2375276, “Antibacterial oxazolidinone analogues having a N-hydroxyacetyl-substituted seven-membered [1,2,5]triazepane or [1,2,5]oxadiazepane C-ring unit” (Eur J Med Chem, 2013).

The term ED50 denotes the midpoint of the dose-response relation.

Common to all, as to assay type: functional
Experiment [1] relates to Staphylococcus aureus. In words: Antibacterial activity against Staphylococcus aureus SR20549 clinical isolate assessed as growth inhibition by CLSI broth microdilution method. In a few lines:
(§1)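 MIC by CLSI broth microdilution in cation-adjusted Mueller-Hinton broth; S. pneumoniae medium supplemented with 5% lysed horse blood.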
For orientation: Broth dilution looks for growth in wells or tubes with falling amounts of substance.

In the next experiment the test system is Streptococcus pneumoniae. As to the kind of experiment: Antibacterial activity against Streptococcus pneumoniae SR26207 clinical isolate assessed as growth inhibition by CLSI broth microdilution method. In a few lines:
as §1

For a further experiment, the system named is Enterococcus faecium. As to the kind of experiment: Antibacterial activity against Enterococcus faecium SR7940 clinical isolate assessed as growth inhibition by CLSI broth microdilution method. In a few lines: as §1
The subject of experiment [2] is Staphylococcus aureus. In words: Antibacterial activity against linezolid-resistant Staphylococcus aureus NRS271 assessed as growth inhibition by CLSI broth microdilution method. In a few lines:
(§2)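 MIC by CLSI broth microdilution in cation-adjusted Mueller-Hinton broth. Lowest concentration inhibiting growth taken as MIC.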

Another experiment has as its system Enterococcus faecalis. In words: Antibacterial activity against Enterococcus faecalis SR1004 clinical isolate assessed as growth inhibition by CLSI broth microdilution method. In a few lines: as §1
Another experiment deals with Haemophilus influenzae. As to the kind of experiment: Antibacterial activity against Haemophilus influenzae SR27914 clinical isolate assessed as growth inhibition by CLSI broth microdilution method. In a few lines:
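MIC by CLSI broth microdilution using Haemophilus test medium.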

The test system of experiment [3] is Staphylococcus aureus. In words: Antibacterial activity against Staphylococcus aureus Smith assessed as growth inhibition by CLSI broth microdilution method. In a few lines:
as §1

The test system of the next experiment is Moraxella catarrhalis. As to the kind of experiment: Antibacterial activity against Moraxella catarrhalis SR26840 clinical isolate assessed as growth inhibition by CLSI broth microdilution method. In a few lines: as §1
In experiment [4] the test system is Staphylococcus aureus. As to the kind of experiment: Antibacterial activity against methicillin-resistant Staphylococcus aureus SR3637 infected in JCL/ICR mouse systemic infection model assessed as mortality administered as iv measured over 7 days. The conditions noted are these: 168 h. Summed up: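 Five-week-old male JCL/ICR mice (20–25 g), five per group. Infected intraperitoneally with 0.5 or 1.0 mL bacterial suspension (about 100× LD50). Intravenous dosing 1 h post-infection. Mortality followed 7 days; ED50 with 95% confidence limits by logit method.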

Experiment [5] deals with Staphylococcus aureus. In words: Antibacterial activity against methicillin-resistant Staphylococcus aureus SR3637 assessed as growth inhibition by CLSI broth microdilution method. Summed up: as §2
Experiment [6] relates to Staphylococcus aureus. In words: Antibacterial activity against methicillin-resistant Staphylococcus aureus SR3637 infected in JCL/ICR mouse systemic infection model assessed as mortality administered as po measured over 7 days. The following applies: 168 h. Summed up: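 Five-week-old male JCL/ICR mice (20–25 g), five per group. Infected intraperitoneally with 0.5 or 1.0 mL bacterial suspension (about 100× LD50). Oral dosing 1 h post-infection. Mortality followed 7 days; ED50 with 95% confidence limits by logit method.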

In brackets after ≈: the same amount, converted by molar mass.

In the case of `O=C(CO)N1CCN(c2ccc(N3C[C@H](CNc4ccon4)OC3=O)cc2F)CCN1`, the MIC in the experiment on Staphylococcus aureus [1] was 1 µg/mL (≈ 2.3 µM); in the experiment with Streptococcus pneumoniae it was 0.5 µg/mL (≈ 1.15 µM); in the experiment on Enterococcus faecium, 2 µg/mL (≈ 4.6 µM); with Staphylococcus aureus [2], 64 µg/mL (≈ 147 µM); with Enterococcus faecalis, 2 µg/mL (≈ 4.6 µM); in the experiment with Haemophilus influenzae, 32 µg/mL (≈ 73.7 µM). Moreover, the MIC with Staphylococcus aureus [3] was determined as 2 µg/mL (≈ 4.6 µM); in the experiment on Moraxella catarrhalis, 16 µg/mL (≈ 36.8 µM).

Turning to `O=C(CO)N1CCN(c2c(F)cc(N3C[C@H](CNc4ccon4)OC3=O)cc2F)CCN1`, the MIC with Staphylococcus aureus [1] stood at 0.5 µg/mL (≈ 1.11 µM); with Streptococcus pneumoniae, 0.125 µg/mL (≈ 0.276 µM); in the experiment on Enterococcus faecium it was 1 µg/mL (≈ 2.21 µM); with Staphylococcus aureus [2] it was 8 µg/mL (≈ 17.7 µM); in the experiment on Enterococcus faecalis, 0.25 µg/mL (≈ 0.553 µM); in the experiment with Haemophilus influenzae, 16 µg/mL (≈ 35.4 µM). Also, the figures for the MIC in the experiment with Staphylococcus aureus [3], with Staphylococcus aureus [5] and in the experiment with Moraxella catarrhalis were 0.5 µg/mL (≈ 1.11 µM), 0.5 µg/mL (≈ 1.11 µM) and 16 µg/mL (≈ 35.4 µM), respectively. Moreover, the ED50 worked out at 2.18 mg/kg with Staphylococcus aureus [4] and 2.83 mg/kg in the experiment on Staphylococcus aureus [6].

For the molecule `COC(=S)NC[C@H]1CN(c2cc(F)c(N3CCNOCC3)c(F)c2)C(=O)O1`, the MIC worked out at 0.25 µg/mL (≈ 0.621 µM) in the experiment with Staphylococcus aureus [1]; 0.125 µg/mL (≈ 0.311 µM) with Streptococcus pneumoniae; 0.25 µg/mL (≈ 0.621 µM) in the experiment with Enterococcus faecium; 4 µg/mL (≈ 9.94 µM) in the experiment on Staphylococcus aureus [2]; 0.5 µg/mL (≈ 1.24 µM) in the experiment with Enterococcus faecalis; 8 µg/mL (≈ 19.9 µM) in the experiment on Haemophilus influenzae. For the same molecule, the results for the MIC in the experiment with Staphylococcus aureus [3] and with Moraxella catarrhalis were 0.5 µg/mL (≈ 1.24 µM) and 1 µg/mL (≈ 2.48 µM), respectively.

On to `CC(=O)NC[C@H]1CN(c2cc(F)c(N3CCNN(C(=O)CO)CC3)c(F)c2)C(=O)O1`, for which the MIC was 1 µg/mL (≈ 2.34 µM) in the experiment with Staphylococcus aureus [1]; 0.25 µg/mL (≈ 0.585 µM) in the experiment with Streptococcus pneumoniae; 4 µg/mL (≈ 9.36 µM) in the experiment with Enterococcus faecium; 16 µg/mL (≈ 37.4 µM) in the experiment with Staphylococcus aureus [2]; 2 µg/mL (≈ 4.68 µM) with Enterococcus faecalis; 8 µg/mL (≈ 18.7 µM) in the experiment with Haemophilus influenzae. Besides, the MIC turned out to be 1 µg/mL (≈ 2.34 µM) with Staphylococcus aureus [3] and 4 µg/mL (≈ 9.36 µM) in the experiment on Moraxella catarrhalis.

For `O=C1O[C@@H](Cn2ccnn2)CN1c1cc(F)c(N2CCNOCC2)c(F)c1`, the MIC was 1 µg/mL (≈ 2.63 µM) with Staphylococcus aureus [1]; 0.5 µg/mL (≈ 1.31 µM) with Streptococcus pneumoniae; 1 µg/mL (≈ 2.63 µM) with Enterococcus faecium; 16 µg/mL (≈ 42.1 µM) in the experiment with Staphylococcus aureus [2]; 2 µg/mL (≈ 5.26 µM) in the experiment with Enterococcus faecalis; 8 µg/mL (≈ 21 µM) in the experiment on Haemophilus influenzae. Further, the figures for the MIC in the experiment on Staphylococcus aureus [3] and in the experiment on Moraxella catarrhalis were 2 µg/mL (≈ 5.26 µM) and 4 µg/mL (≈ 10.5 µM), respectively.

`O=C(CO)N1CCN(c2c(F)cc(N3C[C@H](Cn4ccnn4)OC3=O)cc2F)CCN1`: the MIC amounted to 1 µg/mL (≈ 2.29 µM) in the experiment on Staphylococcus aureus [1]; 0.5 µg/mL (≈ 1.14 µM) with Streptococcus pneumoniae; 1 µg/mL (≈ 2.29 µM) in the experiment on Enterococcus faecium; 16 µg/mL (≈ 36.6 µM) with Staphylococcus aureus [2]; 1 µg/mL (≈ 2.29 µM) with Enterococcus faecalis; 8 µg/mL (≈ 18.3 µM) with Haemophilus influenzae. The MIC in the experiment on Staphylococcus aureus [3] was 2 µg/mL (≈ 4.57 µM); in the experiment with Staphylococcus aureus [5], 1 µg/mL (≈ 2.29 µM); in the experiment with Moraxella catarrhalis, 4 µg/mL (≈ 9.14 µM). Besides, the ED50 in the experiment on Staphylococcus aureus [4] amounted to 1.71 mg/kg.

Turning to `CC(=O)NC[C@H]1CN(c2cc(F)c(N3CCNOCC3)c(F)c2)C(=O)O1`, the MIC with Staphylococcus aureus [1] was 1 µg/mL (≈ 2.7 µM); in the experiment on Streptococcus pneumoniae it was 0.25 µg/mL (≈ 0.675 µM); with Enterococcus faecium it was 1 µg/mL (≈ 2.7 µM); in the experiment on Staphylococcus aureus [2], 16 µg/mL (≈ 43.2 µM); in the experiment with Enterococcus faecalis it was 2 µg/mL (≈ 5.4 µM); with Haemophilus influenzae, 16 µg/mL (≈ 43.2 µM). The MIC in the experiment with Staphylococcus aureus [3] stood at 1 µg/mL (≈ 2.7 µM); in the experiment with Moraxella catarrhalis it was 4 µg/mL (≈ 10.8 µM).

`CC(=S)NC[C@H]1CN(c2cc(F)c(N3CCNOCC3)c(F)c2)C(=O)O1`: the MIC amounted to 0.25 µg/mL (≈ 0.647 µM) in the experiment with Staphylococcus aureus [1]; 0.063 µg/mL (≈ 0.163 µM) in the experiment on Streptococcus pneumoniae; 0.125 µg/mL (≈ 0.323 µM) in the experiment with Enterococcus faecium; 4 µg/mL (≈ 10.4 µM) in the experiment on Staphylococcus aureus [2]; 0.25 µg/mL (≈ 0.647 µM) in the experiment with Enterococcus faecalis; 2 µg/mL (≈ 5.18 µM) with Haemophilus influenzae. Besides, the figures for the MIC with Staphylococcus aureus [3] and with Moraxella catarrhalis were 0.25 µg/mL (≈ 0.647 µM) and 1 µg/mL (≈ 2.59 µM), respectively.
